Assay results published in ChEMBL document CHEMBL4725354 (J Med Chem, 2020).

Columns and labels:
[1] = target: T1, Broad substrate specificity ATP-binding cassette transporter ABCG2 (Homo sapiens, UniProt Q9UNQ0); assay: Inhibition of human ABCG2-mediated multidrug resistance in MDCK2 cells assessed as potentiation of SN-38-induced cytotoxicity by measuring time need to achieve half maximal cell death at 10 to 50 nM measured up to 7 days by MTT assay; assay type: cell-based; details: mdck-ii, 168 h, dose 10-50 nM, time <=7 day
T1 sequence (Q9UNQ0 whole entry): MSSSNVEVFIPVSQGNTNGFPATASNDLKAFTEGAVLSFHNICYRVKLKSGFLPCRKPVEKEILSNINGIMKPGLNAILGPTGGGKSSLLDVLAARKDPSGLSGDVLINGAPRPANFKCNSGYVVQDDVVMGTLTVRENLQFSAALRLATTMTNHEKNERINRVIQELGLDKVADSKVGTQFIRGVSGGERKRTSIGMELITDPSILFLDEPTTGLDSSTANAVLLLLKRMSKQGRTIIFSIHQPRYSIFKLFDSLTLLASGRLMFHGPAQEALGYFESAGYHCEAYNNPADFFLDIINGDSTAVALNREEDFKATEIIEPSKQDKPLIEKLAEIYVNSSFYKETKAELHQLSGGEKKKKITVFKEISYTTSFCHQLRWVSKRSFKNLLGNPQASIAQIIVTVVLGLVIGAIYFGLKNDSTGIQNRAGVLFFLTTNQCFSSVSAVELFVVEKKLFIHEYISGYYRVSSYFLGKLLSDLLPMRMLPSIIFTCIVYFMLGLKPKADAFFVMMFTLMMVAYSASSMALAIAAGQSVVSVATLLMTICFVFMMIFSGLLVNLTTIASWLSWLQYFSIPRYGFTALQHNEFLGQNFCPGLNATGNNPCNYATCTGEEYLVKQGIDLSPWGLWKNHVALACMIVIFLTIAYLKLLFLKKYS
How it was run: (§1)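 Time-dependent reversal in ABCG2-GFP MDCK II cells: SN-38 at 0.5 µM with modulator at 0, 10, 25 or 50 nM. Seeding density decreased with assay day (10,000 cells for day 1 down to 200 for day 7). MTT viability read daily for 7 days. Results normalised to medium-only cells or to SN-38 alone. Curve inflection points plotted vs modulator concentration to derive tmax, tmin, ctmin and c½tmax. Triplicates, at least three experiments; multiple t-test.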

[2] = target: T1, Broad substrate specificity ATP-binding cassette transporter ABCG2; assay: Inhibition of human ABCG2-mediated multidrug resistance in MDCK2 cells assessed as potentiation of SN-38-induced cytotoxicity at 10 to 50 nM measured up to 7 days by MTT assay; assay type: cell-based; details: mdck-ii, 168 h, dose 10-50 nM, time <=7 day; how it was run: as §1
[3] = Growth inhibition of MDCK2 cells after 72 hrs by MTT assay; assay type: cell-based, Canis lupus familiaris, MDCK-II; details: dog
How it was run: (§2)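 MTT viability assay. Compound dilutions in culture medium (3.2 to 1000 µM as prepared). About 2,000 cells per well, 72 h at 37 °C, 5% CO2. Culture medium set as 100% and 10% DMSO as 0% viability. MTT added for 1 h, formazan dissolved in DMSO, absorbance read at 570 nm with 690 nm background. GI50 from nonlinear regression of absorbance vs log concentration; at least three independent experiments, duplicates, mean ± SEM.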

MDCK-II [4] = assay: Cytotoxicity against MDCK2 cells over expressing human ABCG2 at 10 uM assessed as reduction in cell viability after 72 hrs by MTT assay; assay type: ADME, cell-based, Canis lupus familiaris; details: dog
How it was run: (§3)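 Single-concentration screen at 10 µM in MDCK II BCRP and parental MDCK II cells. MTT assay, 72 h at 37 °C, 5% CO2. Viability referenced to culture medium (100%) and 10% DMSO (0%). Mean ± SEM of at least three independent experiments with duplicates.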

[5] = Growth inhibition of MDCK2 cells over expressing human ABCG2 after 72 hrs by MTT assay; assay type: ADME, cell-based, Canis lupus familiaris, MDCK-II; details: dog, MDCK2 cells overexpressing human ABCG2; how it was run: as §2
ABCG2 [6] = assay: Therapeutic ratio of GI50 for Growth inhibition of MDCK2 cells over expressing human ABCG2 to IC50 for inhibition of human ABCG2 expressed in MDCK2 cells co-expressing GFP preincubated for 15 mins followed by pheophorbideA addition and measured after 2 hrs by flow cytometric analysis; assay type: toxicity, cell-based; details: dog, MDCK2 cells overexpressing human ABCG2, probe pheophorbide A; read-out: TI
[7] = target: T1, Broad substrate specificity ATP-binding cassette transporter ABCG2; assay: Inhibition of human ABCG2-mediated multidrug resistance in MDCK2 cells assessed as potentiation of SN-38-induced cytotoxicity at 10 to 50 nM after 5 days by MTT assay; assay type: cell-based; details: mdck-ii, 120 h, dose 10-50 nM, time 5 day
[8] = Effect on total ABCG2 in MDCK2 cells at 10 nM after 4 to 7 days in presence of SN-38 by Western blot analysis; assay type: ADME, cell-based, Canis lupus familiaris; details: dog, mdck-ii, 0.01 µM, time 4-7 day
How it was run: (§4)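 ABCG2-GFP MDCK II cells seeded in T25 flasks (86,000 for 4 days, 17,200 for 7 days). Exposed to modulator (10 nM) and/or SN-38 (0.5 µM) for 4 or 7 days. 15 µg protein run on stain-free 10% SDS-PAGE and transferred to PVDF. Probed with BXP-21 (1:200, overnight, 4 °C) and HRP secondary, ECL detection. Bands normalised to total protein and to the untreated control; one-sample t-test.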

[9] = Down regulation of ABCG2 in MDCK2 cells at 10 nM after 7 days by Western blot analysis; assay type: functional, Canis lupus familiaris, MDCK-II; details: time 7 day; how it was run: as §4
[10] = target: T1, Broad substrate specificity ATP-binding cassette transporter ABCG2; assay: Inhibition of human ABCG2 expressed in MDCK2 cells co-expressing GFP preincubated for 15 mins followed by pheophorbideA addition and measured after 2 hrs by flow cytometric analysis; assay type: cell-based, MDCK-II
How it was run: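 Pheophorbide A added to 0.5 µM final and incubated 2 h. Read by flow cytometry (ex 488, em 695/50 nm); GFP expression checked at 525/30 nm. IC50 from 3- or 4-parameter logistic fit.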

[11] = target: T1, Broad substrate specificity ATP-binding cassette transporter ABCG2; assay: Inhibition of human ABCG2 expressed in MDCK2 cells co-expressing GFP preincubated for 30 mins followed by Hoechst 33342 addition and measured every 60 sec for 120 mins by fluorescence assay; assay type: cell-based, MDCK-II
How it was run: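 MDCK II cells transfected with human ABCG2 cDNA C-terminally fused to GFP. Hoechst 33342 added at 1 µM final. Fluorescence (ex 355, em 460 nm) read every 60 s for 120 min. Steady-state means vs log concentration fitted by 3- or 4-parameter logistic to give IC50.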

MDCK-II [12] = assay: Cytotoxicity against MDCK2 cells assessed as reduction in cell viability at 10 uM after 72 hrs by MTT assay; assay type: cell-based, Canis lupus familiaris; details: dog; how it was run: as §3
[13] = target: T1, Broad substrate specificity ATP-binding cassette transporter ABCG2; assay: Inhibition of human ABCG2-mediated multidrug resistance in MDCK2 cells assessed as potentiation of SN-38-induced cytotoxicity by measuring half-maximal cell death acceleration at 10 to 50 nM measured at 5.75 days by MTT assay; assay type: cell-based, MDCK-II; details: dose 10-50 nM, time 5.7 day; read-out: Activity
How it was run: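 MDCK II cells transfected with human ABCG2–GFP were exposed to SN-38 at 0.5 µM final, alone or with modulator at 0, 10, 25 or 50 nM. Cells were seeded at 10,000 down to 200 per well according to read-out day and kept at 37 °C, 5% CO2. MTT viability was read daily for 7 days. Inflection points of the viability–time curves were regressed against modulator concentration. At least 3 independent experiments, triplicates.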

[14] = target: T1, Broad substrate specificity ATP-binding cassette transporter ABCG2; assay: Inhibition of human ABCG2-mediated multidrug resistance in MDCK2 cells assessed as potentiation of SN-38-induced cytotoxicity at 10 nM after 7 days by MTT assay relative to SN-38 alone; assay type: cell-based; details: mdck-ii, 168 h, 0.01 µM, time 7 day; how it was run: as §1
ABCG2 [15] = assay: Therapeutic ratio of GI50 for Growth inhibition of MDCK2 cells over expressing human ABCG2 to IC50 for inhibition of human ABCG2 expressed in MDCK2 cells co-expressing GFP preincubated for 30 mins followed by Hoechst 33342 addition and measured every 60 sec for 120 mins by fluorescence assay; assay type: toxicity, cell-based; details: dog, MDCK2 cells overexpressing human ABCG2, probe Hoechst 33342; read-out: TI
[16] = Down regulation of ABCG2 in MDCK2 cells at 10 nM after 4 days by Western blot analysis; assay type: functional, Canis lupus familiaris, MDCK-II; details: time 4 day; how it was run: as §4
ABCG2 [17] = target: T2, ABCG2 (Homo sapiens, UniProt Q9UNQ0); assay: Inhibition of human ABCG2 expressed in MDCK2 cells co-expressing GFP preincubated for 30 mins followed by Hoechst 33342 addition and measured every 60 sec for 120 mins by fluorescence assay relative to control; assay type: cell-based, MDCK-II; details: probe Hoechst 33342, read-out: Imax
T2 sequence (Q9UNQ0 whole entry): T1 sequence (Q9UNQ0 whole entry)
How it was run: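 MDCK II cells transfected with human ABCG2 cDNA C-terminally fused to GFP. Steady-state means vs log concentration fitted by 3- or 4-parameter logistic to give IC50.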

ABCG2 [18] = target: T2, ABCG2; assay: Inhibition of human ABCG2 expressed in MDCK2 cells co-expressing GFP preincubated for 15 mins followed by pheophorbideA addition and measured after 2 hrs by flow cytometric analysis relative to control; assay type: cell-based, MDCK-II; details: probe pheophorbide A, read-out: Imax
[19] = target: T1, Broad substrate specificity ATP-binding cassette transporter ABCG2; assay: Inhibition of ABCG2 in human MCF7/MX cells at 1 uM incubated for 2 hrs in presence of pheophorbide A by confocal laser scanning microscopic method; assay type: cell-based; details: mcf7x
How it was run: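 MCF-7/MX cells, 1×10^5 per dish, grown 48 h to 50-60% confluence, then switched to Krebs-HEPES buffer. Pheophorbide A (0.5 µM) applied with inhibitor (1 µM) for 2 h at 37 °C, 5% CO2. Confocal imaging at ex 405 nm, em 662-737 nm, stage at 37 °C; parental MCF-7 imaged for comparison.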

[20] = target: ATP-dependent translocase ABCB1 (Homo sapiens, UniProt P08183); assay: Inhibition of human ABCB1 expressed in A2780/ADR cells preincubated for 30 mins followed by calcein AM addition and measured every 60 secs for 60 mins by fluorescence assay; assay type: cell-based
Sequence of ATP-dependent translocase ABCB1 (P08183 whole entry): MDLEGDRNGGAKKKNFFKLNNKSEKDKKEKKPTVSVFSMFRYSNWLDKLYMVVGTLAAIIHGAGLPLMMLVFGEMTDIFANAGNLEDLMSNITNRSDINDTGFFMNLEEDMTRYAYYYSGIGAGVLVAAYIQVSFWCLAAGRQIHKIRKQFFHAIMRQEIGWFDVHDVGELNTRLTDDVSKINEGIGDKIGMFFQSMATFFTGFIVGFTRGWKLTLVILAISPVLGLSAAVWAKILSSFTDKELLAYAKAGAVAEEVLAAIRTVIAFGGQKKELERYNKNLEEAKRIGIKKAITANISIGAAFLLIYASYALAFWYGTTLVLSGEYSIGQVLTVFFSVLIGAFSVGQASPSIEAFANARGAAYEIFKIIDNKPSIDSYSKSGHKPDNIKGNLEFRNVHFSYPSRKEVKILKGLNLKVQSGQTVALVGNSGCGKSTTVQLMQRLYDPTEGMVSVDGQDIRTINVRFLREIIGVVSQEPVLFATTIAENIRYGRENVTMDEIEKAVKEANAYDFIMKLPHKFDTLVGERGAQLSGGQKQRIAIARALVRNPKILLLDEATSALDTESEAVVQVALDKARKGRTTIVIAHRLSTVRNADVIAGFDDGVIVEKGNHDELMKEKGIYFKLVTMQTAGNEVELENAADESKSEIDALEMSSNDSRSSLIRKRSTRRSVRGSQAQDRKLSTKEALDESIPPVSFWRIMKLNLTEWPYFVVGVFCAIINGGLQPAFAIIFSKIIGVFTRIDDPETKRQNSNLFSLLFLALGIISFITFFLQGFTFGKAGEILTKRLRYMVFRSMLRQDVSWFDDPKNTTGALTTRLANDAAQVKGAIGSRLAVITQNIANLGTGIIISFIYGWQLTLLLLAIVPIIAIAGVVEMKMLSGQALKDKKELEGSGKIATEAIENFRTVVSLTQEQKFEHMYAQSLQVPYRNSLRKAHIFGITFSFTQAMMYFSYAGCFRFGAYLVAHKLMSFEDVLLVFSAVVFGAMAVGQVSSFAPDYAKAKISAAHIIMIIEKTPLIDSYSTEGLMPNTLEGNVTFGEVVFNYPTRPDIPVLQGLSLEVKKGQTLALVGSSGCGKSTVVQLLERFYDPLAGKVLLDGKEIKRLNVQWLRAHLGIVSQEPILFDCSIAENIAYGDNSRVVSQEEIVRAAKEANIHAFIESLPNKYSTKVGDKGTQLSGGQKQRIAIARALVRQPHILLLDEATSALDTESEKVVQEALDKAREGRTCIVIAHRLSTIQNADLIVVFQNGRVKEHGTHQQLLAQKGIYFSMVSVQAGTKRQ
How it was run: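 ABCB1 in A2780/ADR cells (kept resistant by one passage in 1 µM doxorubicin every 10 passages). 30,000 cells per well in Krebs-HEPES buffer, preincubated 30 min at 37 °C with inhibitor. Calcein AM added from a 3.125 µM solution. Fluorescence (ex 485, em 520 nm) read every 60 s for 60 min. Initial linear slopes vs log concentration fitted to give IC50.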

inhibition (INH) [19] | IC50 [20] [µM] | SMILES | Tmin [1] [days] | inhibition (INH) [2] | GI50 at 72 h [3] [µM] | Activity (MDCK-II [4]) | GI50 at 72 h [5] [µM] | selectivity ratio at 2 h (ABCG2 [6]) | inhibition (INH) [7] | Activity [8] | Activity [9] [%] | IC50 [10] [nM] | IC50 [11] [nM] | Activity (MDCK-II [12]) | EC50 [13] [nM] | fold change (FC) [14] | selectivity ratio (ABCG2 [15]) | Activity [16] [%] | Emax at 2 h (ABCG2 [17]) [%] | Emax at 2 h (ABCG2 [18]) [%]
– | – | Cc1cc(Nc2ccc(C#N)c(C)c2)nc(-c2ccccc2)n1 | 4.25 | Active | 15.7 | Non-Toxic | 15.7 | 90 | Active | Non-Toxic | 24 | 175 | 93.5 | Non-Toxic | 17.2 | 2 | 167 | 36 | 106 | 76
Active | 13.4 | Cc1cc(Nc2ccc3nccnc3c2)nc(-c2ccccc2)n1 | – | – | – | Non-Toxic | – | – | – | – | – | 312 | – | Non-Toxic | – | – | – | – | – | 100
